The IC50 is the midpoint of a concentration-inhibition curve.

This passage reports IC50 and Selectivity ratio results from ChEMBL document CHEMBL1157220, “Isoflavonoids and other compounds from Psorothamnus arborescens with antiprotozoal activities” (J Nat Prod, 2006).

Experiment [1] deals with Trypanosoma brucei brucei. Kind of experiment: Antitrypanosomal activity against Trypanosoma brucei brucei MITat 1.2 variant 221 after 72 hrs. Type of experiment: functional, organism-based. The essentials:
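Bloodstream-form parasites grown axenically in HMI-9, seeded late log phase at 10⁵ cells/mL, exposed with or without compound 72 h at 37 °C, humidified 5% CO₂. p-Nitrophenyl phosphate (20 mg/mL solution in 1 M NaOAc pH 5.5, 1% Triton X-100) added, further 6-8 h at 37 °C; acid phosphatase read at 405 nm. IC50 versus untreated control from four-parameter dose-response fit.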

The test system of experiment [2] is Leishmania donovani. Kind of experiment: Antileishmanial activity against Leishmania donovani MHOM/SD/62/IS-CL2D axenic amastigotes after 3 days. Type of experiment: functional, organism-based. The conditions noted are these: 72 h. Summed up:
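Amastigote-like L. donovani parasites were grown axenically in vitro and exposed to compounds for three days. Viability was read with a tetrazolium dye-based reagent, following a previously described protocol.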

In experiment [3] the test system is Vero. Kind of experiment: Cytotoxicity against african green monkey Vero cells. Type of experiment: cell-based. The conditions noted are these: Chlorocebus sabaeus.
Experiment [4] deals with PC-3. Kind of experiment: Cytotoxicity against human PC3 cells. Format: cell-based.
A short description of experiment [5]: Selectivity of IC50 for Trypanosoma brucei brucei MITat 1.2 variant 221 to IC50 for african green monkey Vero cells.

As for `COc1ccc2c(C=O)c(-c3cc4c(cc3O)OCO4)oc2c1`, the IC50 in experiment [1], in experiment [2], in experiment [3] and in experiment [4] was over 250 µM each time.
Take `COc1cc2cc(c1Cl)N(C)C(=O)C[C@H](OC(=O)C(C)C)[C@]1(C)O[C@@H]1[C@H](C)[C@@H]1C[C@@](O)(NC(=O)O1)[C@H](OC)/C=C/C=C(\C)C2` [ANSAMITOCIN P3]: the 50% inhibitory concentration (IC50) in experiment [3] was 0.0012 µM.
In turn, `Cc1ccc(C(=O)Nc2ccc(S(=O)(=O)O)c3cc(S(=O)(=O)O)cc(S(=O)(=O)O)c23)cc1NC(=O)c1cccc(NC(=O)Nc2cccc(C(=O)Nc3cc(C(=O)Nc4ccc(S(=O)(=O)O)c5cc(S(=O)(=O)O)cc(S(=O)(=O)O)c45)ccc3C)c2)c1` [SURAMIN] returned an IC50 in experiment [1] of 0.19 µM.
Still for that read-out and setting: then `COc1ccc(-c2coc3cc(OC)ccc3c2=O)cc1`, with over 100 µM.
For `COc1cc(OC)c2c(=O)c(-c3cc(CC=C(C)C)c(OC)c(OC)c3)coc2c1`, the half-inhibitory concentration (IC50) was 7.8 µM in experiment [1], 41.4 µM in experiment [2], 44.3 µM in experiment [3] and 30.9 µM in experiment [4].
Turning to `CC1(C)CCc2cc(-c3coc4cc(O)cc(O)c4c3=O)cc(O)c2O1`, the half-inhibitory concentration (IC50) worked out at 77 µM in experiment [1], 68.3 µM in experiment [2] and 79.3 µM in experiment [4].
Regarding `Oc1ccc2c(c1)OCC1c3cc4c(cc3OC21)OCO4` (racemic), the half-inhibitory concentration (IC50) in experiment [1] is 130 µM; in experiment [2], over 250 µM; in experiment [3], over 250 µM; in experiment [4], over 250 µM.
For the compound `O=c1c(-c2ccc(O)cc2)coc2cc(O)cc(O)c12` [GENISTEIN], the IC50 in experiment [1] was 4.2 µM; in experiment [2], 73 µM; in experiment [3], 32.9 µM.
Consider `O=C(/C=C/c1ccc(O)cc1)c1ccc(O)cc1O` [ISOLIQUIRITIGENIN], for which the IC50 was 32.8 µM in experiment [1], 20.7 µM in experiment [2], 65.6 µM in experiment [3] and 46.4 µM in experiment [4].
`C=CC(C)(C)c1cc(OC)c(OC)cc1-c1coc2cc(OC)cc(O)c2c1=O` [TRIMETHYLFREMONTIN]: the values for the IC50 in experiment [1], in experiment [2] and in experiment [4] were 32.3 µM, over 250 µM and 146 µM, respectively.
`O=c1c(-c2ccc(O)cc2)coc2cc(O)ccc12` [DAIDZEIN] yielded an IC50 in experiment [1] of 23.7 µM.
`C=CC(C)(C)c1cc(OC(C)=O)c(OC(C)=O)cc1-c1coc2cc(OC(C)=O)cc(OC(C)=O)c2c1=O` [FREMONTIN TETRAACETATE]: the half-inhibitory concentration (IC50) worked out at 67.8 µM in experiment [1], 42.7 µM in experiment [2] and 66.2 µM in experiment [4].
As to `COc1ccc(-c2coc3cc(O)ccc3c2=O)cc1` [FORMONONETIN], the 50% inhibitory concentration (IC50) in experiment [1] was 90.2 µM.
As for `CC(C)=CCc1cc(-c2coc3cc(O)cc(O)c3c2=O)cc(O)c1O` [GLYCYRRHISOFLAVONE], the IC50 in experiment [1] worked out at 33 µM; in experiment [2], 46.3 µM; in experiment [3], 52.8 µM; in experiment [4], 62.1 µM.
Turning to `O=c1c(-c2ccccc2)coc2cc(O)ccc12` [7-HYDROXY ISOFLAVONE], the IC50 is 94.2 µM in experiment [1] and 113 µM in experiment [2].
In the case of `CC1(C)CC[C@]2(C(=O)O)CC[C@]3(C)C(=CC[C@@H]4[C@@]5(C)CC[C@H](O)C(C)(C)[C@@H]5CC[C@]43C)[C@@H]2C1` [OLEANOLIC_ACID], the IC50 in experiment [1] is 43.1 µM; in experiment [2] it was over 250 µM; in experiment [3], over 250 µM; in experiment [4], 211 µM.
As to `O=c1c(-c2ccc(O)c(O)c2)coc2cc(O)ccc12`, the half-maximal inhibitory concentration (IC50) in experiment [1] came out at 7.1 µM; in experiment [3], 135 µM.
On to `N=C(N)c1ccc(OCCCCCOc2ccc(C(=N)N)cc2)cc1` [PENTAMIDINE], for which 1.5 µM corresponded to half-maximal inhibition in experiment [2] (IC50).
Turning to `Oc1ccc2c(c1O)OCC1c3cc4c(cc3OC21)OCO4` (racemic), the IC50 in experiment [1] turned out to be 3.7 µM; in experiment [2], 37.3 µM; in experiment [3] it was 3.3 µM; in experiment [4], 28 µM.
Taken in the same sequence, the figures for `CC(C)=CCc1c(-c2coc3cc(O)cc(O)c3c2=O)ccc(O)c1O` were 12.1 µM, 13 µM, 37.5 µM and 12.7 µM.
Compound `COc1cc([C@@H]2c3cc4c(cc3[C@H](O)[C@H]3COC(=O)[C@H]23)OCO4)cc(OC)c1OC` [PODOFILOX] gave a half-inhibitory concentration (IC50) in experiment [4] of 0.0125 µM.
Consider `COc1ccc(-c2coc3cc(O)ccc3c2=O)cc1O` [CALYCOSIN], for which the IC50 in experiment [1] came out at 12.7 µM; in experiment [2], 100 µM; in experiment [3] it was 159 µM; in experiment [4], 130 µM. Moreover, in experiment [5], the Selectivity ratio was determined as 15.
For the compound `COc1cc(O)c2c(=O)c(-c3ccc(O)cc3)coc2c1` [PRUNETIN], inhibition in experiment [1] was half-maximal at 20.2 µM (IC50).
For `C=CC(C)(C)c1cc(OC)c(OC)cc1-c1coc2cc(OC)cc(OC)c2c1=O`, the half-maximal inhibitory concentration (IC50) in experiment [1] was determined as 41.7 µM; in experiment [2] it was 86 µM; in experiment [4], 134 µM.
Regarding `O=c1cc(-c2ccc(O)cc2)oc2cc(O)cc(O)c12` [APIGENIN], it took 11.9 µM to reach half-maximal inhibition in experiment [1] (IC50).
`COc1ccc(-c2coc3cc(O)cc(O)c3c2=O)cc1` [BIOCHANIN]: the results for the IC50 in experiment [1] and in experiment [2] were 12.3 µM and 89.9 µM, respectively.
On to `CC1(C)CCc2c(-c3coc4cc(O)cc(O)c4c3=O)ccc(O)c2O1`, for which the half-inhibitory concentration (IC50) in experiment [1] came out at 57.9 µM; in experiment [2], 38.4 µM; in experiment [4] it was 107 µM.
